Compound activity (PubChem BioAssay)
Tb MetRS inh = T. brucei MetRS inhibitors, primary screen, biochemical, luminescence; AID 624268, 2012; purified T. brucei MetRS, ATP depletion, Kinase-Glo luminescence; hit rate 0.4% among 360,000; inhibition, % at 11.9 µM;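 active = inhibition above a per-plate cutoff of the control wells' mean inhibition plus 3 SD, cut at about 5.5% in these data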
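Material – parasite MetRS enzyme · Medium – HEPES-MgCl2-KCl buffer plus DTT, spermine, BSA, pyrophosphatase · Reagent – ATP, methionine and E. coli bulk tRNA substrates · Times – 15 min enzyme-compound preincubation, 2 h reaction, 10 min detection, 25 °C · Measured by – luminescence of leftover ATP · Evaluation – percent inhibition relative to median high and low control wells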
bovine MsrA act = bovine MsrA enzyme activators, primary screen, biochemical, absorbance, HTS; Methionine sulfoxide reductase A (Bos taurus); purified bovine MsrA, absorbance read-out; activation, % at 10.6 µM; hit rate 0.3% among 360,000; AID 602163, 2012; in the data active = activation above about 7.5%
m5-HT2A agonist = mouse Htr2a agonists via beta-arrestin recruitment, primary screen, cell-based, luminescence. hit rate 0.66% among 360,000. activation, % at 7.6 µM. CHO-K1 mHTR2A beta-arrestin complementation; percent of 30 µM serotonin response;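 active = activation above a run cutoff, the mean activation of all tested compounds plus 3 SD, cut at about 14% in these data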
AHR act = AHR activators, primary screen, cell-based, luminescence, luciferase reporter, human | activation, % at 5 µM | Aryl hydrocarbon receptor (Homo sapiens), P35869 | AID 2796, 2010 | AHR-responsive luciferase reporter cells | hit rate 2.5% among 320,000; in the data active = activation above about 47%
MsrA inh = bovine MsrA enzyme inhibitors, primary screen, biochemical, absorbance, HTS; Methionine sulfoxide reductase A (Bos taurus); purified bovine MsrA, absorbance read-out; inhibition, % at 15.5 µM; hit rate 0.75% among 360,000; AID 651718, 2012; in the data active = inhibition above about 4.5%
AI-2 QS mod = Vibrio harveyi AI-2 quorum sensing modulators, primary screen, JMH597 strain, luminescence/OD600 ratio; Vibrio harveyi JMH597 AI-2 luminescence/OD600 ratio, 9 h; stronger effect = lower value; strain lacks LuxN and CqsS sensors; 0 = neutral-control median; activity change, % at 7.5 µM; hit rate 0.4% among 300,000; in the data active = activity change below about -75%, passing the limit was not always enough;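 note: luminescence divided by OD600 gain over 9 h not by final OD600 alone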
OPRM1 ag = OPRM1 agonists via beta-arrestin recruitment, confirmation, counter-screen for mouse HTR2A agonist project, cell-based, luminescence, single concentration | shares compounds with m5-HT2A agonist | AID 624380, 2012 | hit rate 5.3% among 2,300 | activation, % at 9.3 µM | U2OS OPRM1 beta-arrestin PathHunter; DMSO 0%, DAMGO 9.3 µM 100%;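 active = mean activation above the mean of DMSO-only wells plus 3 SD, cut at about 0.5% in these data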
m5-HT2A ag conf = mouse HTR2A agonists, beta-arrestin recruitment, confirmation, cell-based, luminescence, CHO-K1 PathHunter, triplicate; shares compounds with m5-HT2A agonist; DMSO 0%, 30 µM serotonin 100%; activation, % at 7.6 µM; hit rate 19% among 2,300;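 active = mean activation across triplicates above the hit threshold derived in the original primary screen, cut at about 15% in these data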
Of the large screens only hits and unclear results are named; the others gave an inactive call (follow-up assays come after a bar, where shown); ! = not confirmed by another sample. In the library only some 4.4% were active in any assay of this set; here they are far more common.

O=C(Nc1ccccc1)c1ccc(-c2ccccc2Cl)o1	none
CCOC(=O)c1c(NC(=O)c2ccco2)sc2c1CCCC2	none
CCCC1NC(=O)c2cccnc2-n2c1nc1ccc(C)cc1c2=O (centres undefined)	none (no result: AHR act, AI-2 QS mod)
CCC/C(=C1/c2ccccc2C(=O)N1c1ccccc1)c1c(C)noc1C	none (no result: Tb MetRS inh, bovine MsrA act, m5-HT2A agonist, AHR act, AI-2 QS mod)
O=C1C=C(C#Cc2ccc(Oc3ccccc3)cc2)C[C@@H](c2ccc(F)cc2)C1	none (no result: AHR act, AI-2 QS mod)
Cc1cc(-c2ccc(S(=O)(=O)NCc3ccc(Cl)cc3)cc2)on1	none (no result: AHR act, AI-2 QS mod)
Cc1ccc2nc(-c3ccc(NC(=O)CN4CCN(C(=O)c5ccco5)CC4)cc3)sc2c1	m5-HT2A agonist 14.5 | OPRM1 ag inactive | m5-HT2A ag conf 59.9
CCCCCCCN1CCN=C1Nc1ccccc1	none (no result: AI-2 QS mod)
COC(=O)c1cc2c(c3c4cc(F)ccc4n(S(=O)(=O)c4cccc(C)c4)c13)C(=O)N(C)C2	none (no result: Tb MetRS inh, bovine MsrA act, m5-HT2A agonist, AHR act, AI-2 QS mod)
Cc1ccc(S(=O)(=O)N2CCCCC2)cc1NS(=O)(=O)c1ccc(Cl)c(C(=O)O)c1	m5-HT2A agonist 17.3 (no result: AHR act, AI-2 QS mod) | OPRM1 ag inactive | m5-HT2A ag conf inactive
NC(=O)c1c(N)[nH]c(C(=O)c2ccccc2)c1-c1ccc2c(c1)OCO2	none (no result: Tb MetRS inh, bovine MsrA act, m5-HT2A agonist, AHR act, AI-2 QS mod)
O=C(c1ccco1)N1CCN(Cc2ccc(Cl)cc2)CC1	m5-HT2A agonist 21 | OPRM1 ag inactive | m5-HT2A ag conf 88
Cc1cccc(CCNS(=O)(=O)c2cc3c(cc2C)NC(=O)CO3)c1	m5-HT2A agonist 20.9 | OPRM1 ag inactive | m5-HT2A ag conf inactive
CCOC(=O)C1CCN(c2nc(C)cc(C)c2C#N)CC1	m5-HT2A agonist 16.4 | OPRM1 ag inactive | m5-HT2A ag conf inactive
Cc1cccc(CN2CCN(C3CN(Cc4ccc(F)cc4)S(=O)(=O)C3)CC2)c1 (centres undefined)	m5-HT2A agonist 18 (no result: AHR act, AI-2 QS mod) | OPRM1 ag inactive | m5-HT2A ag conf inactive
COc1ccc(Cn2c(CO)cnc2SCC(=O)Nc2cccc(NC(C)=O)c2)cc1	none
O=C(c1ccc(NC2=NC3CS(=O)(=O)CC3S2)cc1)N1CCN(c2ccccc2F)CC1 (centres undefined)	m5-HT2A agonist 24 | OPRM1 ag inactive | m5-HT2A ag conf inactive
CC(=O)N1CCN(C(=S)NC(=O)c2ccc(S(=O)(=O)N3CCOCC3)cc2)CC1	m5-HT2A agonist 15.6 | OPRM1 ag inactive | m5-HT2A ag conf inactive
COC(=O)N1Cc2ccnnc2CC1c1ccccc1-c1ccc(F)cc1 (centres undefined)	none (no result: Tb MetRS inh, bovine MsrA act, m5-HT2A agonist, AHR act, AI-2 QS mod)
CCn1nc(C(=O)Nc2nc3ccccc3[nH]2)c2ccccc2c1=O	none
c1ccc2c(OCCCN3CCCCCC3)cccc2c1	none
CCC(C)Sc1ccc(-c2nc3cnccn3c2NC2CCCCC2)cc1 (centres undefined)	none
CC(C)c1nc2sc3c(=S)nc[nH]c3c2c2c1CCC2	m5-HT2A agonist 15.8 | OPRM1 ag inactive | m5-HT2A ag conf inactive
Cc1ccc(S(=O)(=O)CCC(=O)c2ccc(O)cc2O)cc1	none (no result: AI-2 QS mod)
Cc1cc(C)cc(NC(=O)C(C)N2C(=O)c3ccccc3C2=O)c1 (centres undefined)	m5-HT2A agonist 19.7 | OPRM1 ag inactive | m5-HT2A ag conf inactive
